In the library only some 1.9% were active in any assay of this set; here they are far more common.
M5 antag = CHRM5 antagonism in calcium assay | P08912 | CHO-hM5 cells, Fluo-8 calcium fluorescence, ACh EC80 | inhibition, % at 3 µM | 0.59% of 360,000 active | AID 624040;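 active means inhibition above a per-plate cutoff, the mean of that plate's test compounds plus 3 SD, cut at about 27% in these data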
Target sequence (P08912 whole entry, looked up): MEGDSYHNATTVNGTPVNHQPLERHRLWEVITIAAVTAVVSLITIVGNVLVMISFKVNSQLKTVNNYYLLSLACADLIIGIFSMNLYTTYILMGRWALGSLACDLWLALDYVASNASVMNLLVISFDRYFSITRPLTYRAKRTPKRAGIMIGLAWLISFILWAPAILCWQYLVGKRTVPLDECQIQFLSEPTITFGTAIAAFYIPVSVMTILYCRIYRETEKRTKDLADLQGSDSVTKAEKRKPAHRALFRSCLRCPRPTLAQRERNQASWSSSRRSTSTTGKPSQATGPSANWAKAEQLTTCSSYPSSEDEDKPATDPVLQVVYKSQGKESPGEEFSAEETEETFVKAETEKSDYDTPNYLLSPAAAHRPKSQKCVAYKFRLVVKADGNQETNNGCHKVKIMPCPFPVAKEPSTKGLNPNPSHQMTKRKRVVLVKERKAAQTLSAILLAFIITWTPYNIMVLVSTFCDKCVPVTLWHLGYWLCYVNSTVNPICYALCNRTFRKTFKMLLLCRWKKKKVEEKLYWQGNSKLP
CHRM4 agonist = CHRM4 agonism in calcium assay; CHO-K1 hM4/Gqi5, Fluo-8 calcium fluorescence; vehicle 0%, full acetylcholine response 100%; P08173; 0.14% of 360,000 active; AID 624127; activation, % at 3 µM;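 active means activation above the run mean over all test wells plus 3 SD, cut at about 32% in these data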;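 further: peak over basal fluorescence ratio per well then scaled between controls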
CHRM4 PAM = CHRM4 positive allosteric modulation | P08173 | CHO-K1 hM4/Gqi5, Fluo-8 calcium fluorescence, ACh EC20; 0% = ACh EC20, 100% = maximal ACh | activation, % at 3 µM | 0.4% of 360,000 active | AID 624126;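 active means activation above its plate's cutoff, the mean activation of sample wells plus 3 SD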
M4 antag = blocks acetylcholine activation of human M4 receptor. 0.73% of 360,000 active. CHO-hM4 cells, ACh EC80, Fluo-8 calcium fluorescence. P08173. inhibition, % at 3 µM. AID 624125;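 active means inhibition above its plate's cutoff, the mean inhibition of sample wells plus 3 SD, cut at about 27% in these data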
CHRM5 PAM = CHRM5 positive allosteric modulation | P08912 | CHO-K1 hM5, Fluo-8 calcium, ACh EC20 PAM; 0% = ACh EC20, 100% = ACh EC100 | activation, % at 3 µM | 0.3% of 360,000 active | AID 624038;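 active means activation above the run cutoff, the mean activation of all test compounds plus 3 SD, cut at about 18% in these data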
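Assay system: CHO-K1 hM5 cells / Incubation: Fluo-8 loading 80 min at 37 °C plus 30 min room temperature / Technique: Fluo-8 calcium dye fluorescence, kinetic read / Repeats: single replicate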
CHRM5 agonist = CHRM5 agonism in calcium assay | P08912 | CHO-K1 hM5 cells, Fluo-8 calcium fluorescence; 0% DMSO wells, 100% maximal acetylcholine response | activation, % at 3 µM | 0.19% of 360,000 active | AID 624037;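 active means activation above the run's mean over test compounds plus 3 SD, cut at about 23% in these data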;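 further: signal is peak over basal fluorescence ratio across the kinetic read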
Each line names hits and unclear results; the compound was inactive in the other large screens.

CCCCNc1c(-c2ccc(OC)c(SC3CCCCC3)c2)nc2ccc(C)cn12	M5 antag 39.7, M4 antag 78.3
CN(C)c1ccc(C(=S)N2CCN(S(=O)(=O)c3ccccc3)CC2)cc1	none
CCOC(=O)[C@]12CCCC=C1N(Cc1ccccc1)C(=O)[C@H](CC(=O)NCCc1ccccc1OC)C2	none
Cc1ccc(C(=O)N2CCN(C/C=C/c3ccccc3)CC2)cc1S(=O)(=O)N1CCOCC1	none
CCn1c(=O)c(C(=O)NNC(=O)c2ccccc2Cl)c(O)c2ccccc21	CHRM4 agonist 54.4
Cc1ccc(CC(=O)N2CCN(c3cccc(C(F)(F)F)c3)CC2)cc1	M4 antag 28
O=C(C(Cc1ccccc1)n1cccc1)N1CCN(c2ccccc2)CC1 (stereo unspecified)	none
CCN(CC)S(=O)(=O)c1ccc(C)c(NC(=O)COC(=O)CN2C(=O)NC(C)(C)C2=O)c1	none
O=[N+]([O-])c1cnc(Sc2ccncn2)s1	M4 antag 32
CC(=O)c1c(N)c(C#N)c(C)n1-c1ccc(Br)cc1	M5 antag 27.0, CHRM5 PAM 34.6
Cc1ccc(N(CC(=O)NCc2ccc(F)cc2)C(=O)c2csnn2)c(C)c1	none
O=C(Nc1cccc(Cl)c1)Nc1ccc(Br)cc1F	none
CN(CCN1CCOCC1)C(=O)CC1C(=O)NCCN1Cc1ccccc1C(F)(F)F (stereo unspecified)	CHRM4 PAM 19.4
COc1ccc(NS(=O)(=O)c2ccc3c(c2)OCCO3)cc1OC	M5 antag 29
CC(=O)Nc1ccc(/C=N/N2CCCCC2)cc1	CHRM5 PAM 20
COc1ccc(-c2nnc(OC)c3ccccc23)cc1	M4 antag 35
CCCCOC(=O)C1CN(c2ccccc2)N=C1C(=O)OCC (stereo unspecified)	CHRM4 PAM 20
O=C(NCC[C@@H]1CC[C@@H](NS(=O)(=O)Cc2ccccc2)[C@@H](CO)O1)C1CC1	none
CCNc1nnc(CCn2nc(C)c(Br)c2C)s1	CHRM5 PAM 24
COc1ccc(CN2C(=O)C(CC(=O)NC3CCCCC3)CC(C(=O)N(C)C)=C2C)cc1 (stereo unspecified)	none
CN(C)CCNc1nc2sc3c(c2c(=O)n1CCc1ccccc1)CCCCC3	M4 antag 31.5
CC(C)c1ccccc1N=C1SCCCN1C(=O)c1cccc(N2C(=O)CCC2=O)c1	none
COc1ccccc1C(=O)Nc1ccc2c(c1)nc(CN1CCN(C(C)=O)CC1)n2C	M4 antag 27.2
Cc1ccc(NC(=O)c2ccc(-n3cncn3)c([N+](=O)[O-])c2)cc1	none
Clc1ccc(-c2nnc(CSc3nnc(-c4cccs4)n3Cc3ccccc3)o2)cc1	M5 antag 29, M4 antag 30
CC1CN(C(=O)c2cc(-c3ccncc3)nc3ccccc23)CC(C)O1 (stereo unspecified)	CHRM4 PAM 23
OCCC1CN(Cc2nc(-c3ccccc3)cs2)CCN1C1CCCC1 (stereo unspecified)	M4 antag 53
COc1ccc(NC(=O)CSc2ncnc3c2cnn3Cc2ccccc2)cc1	none
O=C1N=C(N2CCN(c3ccccc3)CC2)S/C1=C/c1cccs1	M5 antag 27.4
CC(C)CNC(=O)COC(=O)C1c2ccccc2Oc2ccccc21	none
C#CCOCCOCCOCCNc1nc(N2CCN(C(=O)CCCCCCCCCCNC(=O)Cn3cc(CCCCCN)nn3)CC2)nc(N2CCN(C(=O)CCCCCCCCCCNC(=O)[C@H]([C@@H](C)CC)n3cc(CCCCN=C(N)N)nn3)CC2)n1	M4 antag 41
CCn1c(=O)c([N+](=O)[O-])c(Cl)c2ccccc21	M4 antag 39
Cc1c(C(=O)OC(C)C(C)C[N+](C)(C)C)oc2ccccc12 (stereo unspecified)	M4 antag 77
COc1cccc(C(c2nnnn2C2CCCCC2)N2CCN(C/C=C/c3ccccc3)CC2)c1OC (stereo unspecified)	M5 antag 40.6, M4 antag 28.5
